Compound activity (PubChem BioAssay)
GRK2 aptamer HTS = human GRK2 inhibition via aptamer displacement. P25098. bead flow cytometry, FAM-aptamer displacement from GRK2. inhibition of aptamer binding, % at 10 µM. 330,000 compounds, 0.59% hits;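 active = inhibition of aptamer binding above 40%, roughly 3 SD of noise, on plates passing a quality check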;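 also: median bead fluorescence of bound FAM aptamer so fluorescent compounds give negative values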
Scp1 inh = inhibitors of human Scp-1 phosphatase; Q9GZU7; Recombinant Scp1, phosphopeptide, malachite green phosphate absorbance; inhibition, % at 20 µM; 340,000 compounds, 0.88% hits;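 active = inhibition above about 50% at 20 µM, limit read from the data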
Target sequence (Q9GZU7 76-261 limits assumed): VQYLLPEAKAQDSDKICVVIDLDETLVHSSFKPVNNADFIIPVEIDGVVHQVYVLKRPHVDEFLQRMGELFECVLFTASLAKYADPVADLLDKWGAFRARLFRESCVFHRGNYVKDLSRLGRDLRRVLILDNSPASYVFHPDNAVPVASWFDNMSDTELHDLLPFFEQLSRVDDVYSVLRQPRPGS
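Assay system: SCP-1 catalytic fragment, aa 76-261 | Buffer or medium: Tris acetate buffer pH 5.5 with MgCl2 and Tween-20 | Compound: One concentration, 20 µM, with 1.0% DMSO | Also added: Phospho 17-mer peptide substrate | Signal: Absorbance at 630 nm | Incubation: 45 min enzyme reaction at room temperature | Measure: % inhibition of SCP-1 phosphate liberation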
DNMT1 block = DNMT1 (human) enzyme inhibition | inhibition (reported as % activation of signal), % at 10 µM | DNMT1 molecular beacon, Hinp1I cleavage, fluorescence | 360,000 compounds, 0.83% hits | P26358; in the data active = inhibition above about 50%
STEP inh = inhibitors of human striatal-enriched phosphatase STEP; recombinant STEP, OMFP fluorogenic substrate, fluorescence; inhibition, % at 20 µM; 360,000 compounds, 0.25% hits; AID 588621;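 active = inhibition at 20 µM, scaled per plate between control wells, above about 37%, limit read from the data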
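System: STEP phosphatase, cell-free reaction; Buffer or medium: Bis-Tris pH 6.0 buffer with DTT, detergent; Incubation: 20 min at room temperature, dark; Measured by: fluorescence, 480/540 nm.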
SUMO1-SIM PPI = modulators of human SUMO1-mediated protein-protein interactions; P63165; SUMO1 binding to a labelled peptide, TR-FRET, 1 h; inhibition, % at 20 µM; 360,000 compounds, 0.33% hits; AID 602429; in the data active = inhibition above about 37%
Target sequence (P63165 whole entry, looked up): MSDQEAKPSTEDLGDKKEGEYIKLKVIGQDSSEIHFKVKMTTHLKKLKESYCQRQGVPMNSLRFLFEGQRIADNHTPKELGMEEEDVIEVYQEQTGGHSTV
LMPTP inh = blocks human LMPTP phosphatase; 360,000 compounds, 0.22% hits; AID 651560; recombinant LMPTP-A, OMFP fluorogenic substrate, fluorescence intensity; inhibition, % at 20 µM;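 active = compounds that cut the enzyme signal by at least half of the control window in the single-dose screen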
Target sequence (P24666 whole entry, looked up): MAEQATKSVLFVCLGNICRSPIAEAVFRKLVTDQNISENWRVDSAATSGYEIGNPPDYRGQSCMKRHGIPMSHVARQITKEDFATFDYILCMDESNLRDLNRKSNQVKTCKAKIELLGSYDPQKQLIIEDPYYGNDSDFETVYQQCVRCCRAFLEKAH
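material = LMPTP-A | quantity = 0.625 nM enzyme | reagent = OMFP substrate, 400 µM final | buffer or medium = Bis-Tris pH 6.0, DTT, detergent | detection = endpoint fluorescence intensity from OMFP dephosphorylation | dosing = single 20 µM dose | read-out basis = % inhibition relative to no-enzyme and uninhibited control wells | control set = no-enzyme and uninhibited controls | timing = 50 min at room temperature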
Scp-1 conf = confirmation of human Scp-1 phosphatase inhibitors | 2,500 compounds, 61% hits | recombinant SCP-1 catalytic domain, phosphate release, malachite green absorbance | inhibition, % at 20 µM | shares compounds with Scp1 inh;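 active = inhibition of at least 30% at 20 µM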
Scp-1 MG ctr = colorimetric interference in Scp-1 counter-screen. shares compounds with Scp1 inh. Colorimetric interference counterscreen, malachite green absorbance 630 nm. apparent inhibition (interference), % at 20 µM. 2,500 tested, under 10 active. AID 540313;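 active = inhibition of at least 30% at 20 µM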;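 also: compounds added after enzyme reaction finished so only phosphate colour detection is probed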
Scp1 DSF = binds human Scp-1, shifting its melting temperature. AID 540329. 1,500 compounds, 25% hits. thermal shift relative to vanadate control, % at 40 µM. Recombinant SCP1, Sypro Orange thermal shift Tm. shares compounds with Scp1 inh;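 active = substances whose mean melting-temperature shift, as a percentage of the reference inhibitor's shift, reaches about 5.3%, limit read from the data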
Beacon interf DR = counter-screen for DNMT1 inhibitors: spectral interference, dose response; IC50, µM; 200 tested, under 10 active; shares compounds with DNMT1 block; molecular beacon fluorescence
DNMT1 inh conf = confirmation of human DNMT1 inhibitors | shares compounds with DNMT1 block | DNMT1 molecular beacon HinP1I cleavage, fluorescence | inhibition, % at 10 µM | 2,300 compounds, 8% hits;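 active = average inhibition of at least 30% in the single-concentration confirmation test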
Beacon interf = beacon fluorescence artifact counter-screen; shares compounds with DNMT1 block; DNMT1 molecular beacon spectral interference counterscreen, fluorescence 485/520; activation (fluorescence interference), % at 10 µM; 2,300 compounds, 1% hits;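 active = activation of at least 30% at 10 µM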;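 also: DNMT1 catalytic domain with a HinP1I cleavage step and a FAM/dabcyl DNA beacon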
STEP inh conf = confirmation of human STEP phosphatase inhibitors. 520 compounds, 32% hits. recombinant STEP, OMFP fluorogenic substrate, fluorescence. shares compounds with STEP inh. AID 623866. inhibition, % at 20 µM
Each line names hits and unclear results; the compound was inactive in the other large screens (follow-up assays come after a bar, where shown). Compounds with a hit are over-represented: about 2.1% of the library has one in this group of screens. Unless noted, no rule for the calls is given here.

O=C1c2ccccc2-c2cccc3cccc1c23	DNMT1 block 54.3 (no result: GRK2 aptamer HTS) | Beacon interf DR inactive | DNMT1 inh conf 34.6 | Beacon interf inactive
COc1ccc(/C=N/N=C(/N)N[N+](=O)[O-])c(OC)c1	none
CCOC(=O)CNC(=O)N1Cc2ccccc2-n2nncc2C1	none (no result: GRK2 aptamer HTS, Scp1 inh)
Cc1ccc(-n2c(O)c(C=NCc3ccco3)c(=O)[nH]c2=S)cc1C	none
Oc1ccc2c3c1OC1c4oc5ccccc5c4C[C@@]4(O)[C@@H](C2)N(CC2CC2)CC[C@]314 (some centres not stated)	none
CCN(CC)c1ccc(/C=C2\C(=O)NC(=O)N(Cc3ccco3)C2=O)cc1	none
COc1ccc2nc3c(C)n(C)ccc-3c2c1	none (no result: GRK2 aptamer HTS)
CC(C)(C)C(=O)N1Cc2cnnn2-c2ccccc2C1C#N (configuration not stated)	none (no result: GRK2 aptamer HTS)
O=C1NC(=O)N(Cc2ccco2)C(=O)/C1=C/c1cccn1CCOc1ccccc1Cl	DNMT1 block 69.5 | DNMT1 inh conf inactive | Beacon interf inactive
CCN(CC)P(=O)(NC(=O)C(Cl)(Cl)Cl)N(CC)CC.[Cl-].[Cl-].[Cl-].[Nd+3]	Scp1 inh 101.3, STEP inh 87.2, SUMO1-SIM PPI 106.7 | Scp-1 conf 70.3 | Scp-1 MG ctr inactive | Scp1 DSF inactive | STEP inh conf 25.3
Cc1cc(/C=C2\C(=O)NC(=O)N(c3ccc(F)cc3)C2=O)c(C)n1-c1cccc(C(=O)O)c1	none
O=C(Cc1ccccc1)OCCNC(=O)c1cccnc1	none
O=C1C=C(N2CC2)c2ccccc2C1=O	DNMT1 block 120.6, SUMO1-SIM PPI 65.0 (no result: GRK2 aptamer HTS, Scp1 inh) | Beacon interf DR inactive | DNMT1 inh conf 88.4 | Beacon interf inactive
C[C@H](CO)N1C[C@H](C)[C@H](CN(C)C(=O)Oc2ccccc2)OCc2cnnn2CCCC1=O	none (no result: GRK2 aptamer HTS, Scp1 inh)
O=C(NC1CCCCC1)[C@@H]1CC=C[C@@H]2CCN(Cc3ccccc3)C(=O)[C@@H]21	none
O=C1NC(=O)N(Cc2ccc(F)cc2)C(=O)/C1=C\C=C\c1ccco1	none
CC12CCC(=O)C=C1CCC1C2CCC2(C)C(O)(C(=O)CO)CCC12O (configuration not stated)	none (no result: GRK2 aptamer HTS)
CN1C(=O)NC(=O)/C(=C\c2ccc([N+](=O)[O-])o2)C1=O	Scp1 inh 53.0, DNMT1 block 101.1, STEP inh 44.3 | Beacon interf DR inactive | DNMT1 inh conf 112.3 | Beacon interf inactive
Cc1cc(C)cc(N2C(=O)NC(=O)/C(=C\C=C\c3ccco3)C2=O)c1	DNMT1 block 74.1 | DNMT1 inh conf inactive | Beacon interf inactive
Cc1ccc2c(c1Cl)NC(C(=O)O)C1CC(Sc3ccccc3[N+](=O)[O-])C(Cl)C21 (configuration not stated)	Scp1 inh 59.5, DNMT1 block 70.7 | Scp-1 conf 65.1 | Scp-1 MG ctr inactive | Scp1 DSF 17.7 | DNMT1 inh conf inactive | Beacon interf inactive
N#CC(C#N)=C(N)c1cccnc1	DNMT1 block 61.7 | DNMT1 inh conf inactive | Beacon interf inactive
CCCCCCn1c(=O)c(C(=O)Nc2ncccc2O)c(O)c2ccccc21	DNMT1 block 70.4 | DNMT1 inh conf inactive | Beacon interf inactive
CCCCN1C(=O)/C(=C/c2ccc(N(C)C)cc2)C(=O)N(Cc2ccco2)C1=O	DNMT1 block 80.0 | DNMT1 inh conf inactive | Beacon interf inactive
COc1ccc(CCn2c(O)c(C=NCc3ccc4c(c3)OCO4)c(=O)[nH]c2=O)cc1OC	none
Cn1cccc1/C=C1/C(=O)NC(=S)N(Cc2ccc(F)cc2)C1=O	DNMT1 block 90.8, SUMO1-SIM PPI 64.1 | Beacon interf DR inactive | DNMT1 inh conf 105.2 | Beacon interf inactive
Cc1ccc(NC(=O)CCNC(=O)N2C[C@H]3C[C@@H](C2)c2cccc(=O)n2C3)c(C)c1	none
CCCCN1C(=O)/C(=C/C=C/c2ccco2)C(=O)NC1=S	Scp1 inh 73.8, DNMT1 block 107.3 (no result: GRK2 aptamer HTS) | Beacon interf DR inactive | DNMT1 inh conf inactive | Beacon interf inactive
O=C1c2ccccc2-c2cc3ccccc3cc21	none (no result: GRK2 aptamer HTS)
CC(C)c1ccc(N2C(=O)NC(=O)/C(=C/C=C/c3ccco3)C2=O)cc1	DNMT1 block 85.7 | DNMT1 inh conf inactive | Beacon interf inactive
CCCCn1c(NC(=O)c2ccc(Br)o2)c(C(=O)OCC)c2nc3ccccc3nc21	GRK2 aptamer HTS 78.0, DNMT1 block 70.3, SUMO1-SIM PPI 44.9 | DNMT1 inh conf inactive | Beacon interf inactive
COCCNC(=O)N1[C@H]2CC[C@@H]1C(C(=O)OC)=C(c1ccc(OC(F)(F)F)cc1)C2	none
Cc1cc(/C=C2\C(=O)NC(=O)N(c3ccccc3F)C2=O)c(C)n1-c1cc(C(=O)O)cc(C(=O)O)c1	Scp1 inh 54.7, DNMT1 block 87.2, STEP inh 41.6 | Scp-1 conf 31.7 | Scp-1 MG ctr inactive | Scp1 DSF 9.9 | Beacon interf DR inactive | DNMT1 inh conf inactive | Beacon interf inactive
N/C(=N\N=C/c1ccc(-c2ccc(O)c(C(=O)O)c2)o1)N[N+](=O)[O-]	Scp1 inh 80.0, DNMT1 block 87.6, STEP inh 70.9 | Beacon interf DR inactive | DNMT1 inh conf 96.4 | Beacon interf inactive
O=C1NC(=O)C(=Cc2ccc(-c3ccccc3[N+](=O)[O-])o2)C(=O)N1	none
NCc1cc(=O)[nH]o1	none
O=c1[nH]c(=O)n(CCc2ccc(F)cc2)c(O)c1C=NCc1ccc2c(c1)OCO2	DNMT1 block 77.9, LMPTP inh 50.2 | DNMT1 inh conf inactive | Beacon interf inactive
